Data published in ChEMBL document CHEMBL5329145, “Antileishmanial evaluation of triazole-butenolide conjugates: design, synthesis, in vitro screening, SAR and in silico ADME predictions” (RSC Med Chem, 2023).
The source made the active and inactive calls. No cut-off for these calls is given here.

Legend:
[1] = tested on: Leishmania donovani; test: Antileishmanial activity against Leishmania donovani MHOM/IN/80/Dd8 promastigotes transfected with luciferase reporter gene assessed as inhibition of promastigotes growth incubated for 72 hrs by Steady-Glo reagent based luminescence analysis; format: functional, organism-based; conditions: for IC50: MHOM/IN/80/Dd8, 72 h
Summary of the method: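 Luciferase-transgenic L. donovani promastigotes kept under G418 (20 μg mL⁻¹) in Medium 199 with 10% FCS at 25 ± 1 °C. Late-log cells seeded at 5×10⁵ per well with serial dilutions in DMSO for 72 h, DMSO controls run alongside. Luminescence read with Steady-Glo. % inhibition = (N−n)/N×100 vs untreated. IC50 by probit analysis, mean ± SD of three assays.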

[2] = tested on: Leishmania donovani; test: Antileishmanial activity against Leishmania donovani MHOM/IN/80/Dd8 amastigotes infected in mouse J774.A1 cells assessed as inhibition of amastigotes growth incubated for 48 hrs by Steady-Glo reagent based luminescence analysis; format: functional, organism-based; conditions: for IC50: MHOM/IN/80/Dd8, J774.A1, 48 h
Summary of the method: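 J774A cells (2×10⁵ per well, RPMI-1640 with 15% FCS) incubated 24 h at 37 °C in CO2, then infected with stationary-phase luciferase promastigotes (2×10⁶ per well) to give amastigotes. Compound added in fresh medium for 48 h at 37 °C. Medium replaced by PBS, Steady-Glo luminescence read, % inhibition vs untreated. IC50 by probit analysis, mean ± SD of three assays.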

[3] = tested on: Plasmodium falciparum; test: Antimalarial activity against Plasmodium falciparum 3D7; format: functional, organism-based
[4] = tested on: Brugia malayi; test: Antifilarial activity against Brugia malayi assessed as reduction in worm viability by measuring inhibition of MTT reduction at 50 to 100 uM incubated for 24 hrs by MTT assay relative to control; format: functional; conditions: dose 50-100 µM
[5] = Cytotoxicity against mouse J774.A1 cells assessed as reduction in cell growth incubated for 48 hrs by MTT assay; format: toxicity, cell-based
Summary of the method: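 J774A cells seeded at 0.2 million per well, incubated overnight at 37 °C with 5% CO2, then exposed to compound dilutions in DMSO (DMSO controls) for 48 h. Viability by MTT formazan, OD at 600 nm against blank. CC50 is the concentration giving 50% viability loss vs medium-only cells, from probit analysis. Mean ± SD of three assays.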

[6] = Selectivity index, ratio of CC50 for cytotoxicity against mouse J774.A1 cells to IC50 for antileishmanial activity against Leishmania donovani MHOM/IN/80/Dd8 amastigotes infected in mouse J774.A1 cells; format: toxicity, cell-based; conditions: read-out: Ratio CC50/IC50
Summary of the method: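 SI = CC50 in J774A cells (MTT, 48 h) divided by IC50 against intracellular amastigotes (luciferase, 48 h). Both values are means of three independent assays.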

[7] = Stability of compound in simulated intestinal fluid assessed as parent compound remaining at pH 6.8 measured for 120 mins by LC-MS/MS analysis; format: ADME; conditions: read-out: Stability
Summary of the method: (§1)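 Simulated fluids prepared to USP (SGF pH 1.2, SIF pH 6.8, SPF pH 7.4) and hamster plasma pre-incubated at 37 ± 2 °C for 15 min in a shaking water bath, then spiked with compound. Aliquots taken at intervals up to 120 min, quenched with acetonitrile, vortexed and centrifuged. Remaining analyte quantified by LC-MS/MS.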

[8] = Stability of compound in simulated gastric fluid assessed as parent compound remaining at pH 1.2 measured for 120 mins by LC-MS/MS analysis; format: ADME; conditions: read-out: Stability; summary of the method: as §1
[9] = Stability of compound in simulated physiological fluid assessed as compound remaining at pH 7.4 measured for 120 mins by LC-MS analysis; format: physicochemical; conditions: read-out: Stability; summary of the method: as §1
[10] = Stability of compound in golden hamster plasma assessed as compound remaining measured for 120 mins by LC-MS analysis; format: ADME, cell-free, Mesocricetus auratus; conditions: read-out: Stability; summary of the method: as §1
[11] = Cmax in golden hamster at 50 mg/kg, po measured after 5 mins to 24 hrs by LC-MS/MS analysis; format: ADME, organism-based, Mesocricetus auratus; design: dose 50 mg/kg, time upper 1440 min, time lower 5 min, route po; conditions: in vivo
Summary of the method: (§2)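 Golden hamsters fasted before dosing, oral 50 mg kg⁻¹. Retro-orbital blood drawn under anesthesia from 5 min to 24 h, spun at 6000g for 20 min, plasma stored at -80 °C. Protein precipitation with acetonitrile containing carbamazepine IS (3 ng mL⁻¹). LC-MS/MS on C18 column, isocratic 90% acetonitrile, positive mode, transition m/z 375.2/198.3. Parameters from non-compartmental analysis.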

[12] = Tmax in golden hamster at 50 mg/kg, po measured after 5 mins to 24 hrs by LC-MS/MS analysis; format: ADME, organism-based, Mesocricetus auratus; conditions: in vivo, time 5-1440 min; summary of the method: as §2
[13] = AUC in golden hamster at 50 mg/kg, po measured after 5 mins to 24 hrs by LC-MS/MS analysis; format: ADME, organism-based, Mesocricetus auratus; design: time lower 5 min, dose 50 mg/kg, time upper 1440 min, route po; conditions: in vivo; summary of the method: as §2
[14] = Half life in golden hamster at 50 mg/kg, po measured after 5 mins to 24 hrs by LC-MS/MS analysis; format: ADME, organism-based, Mesocricetus auratus; conditions: in vivo, time 5-1440 min; summary of the method: as §2
[15] = Clearance in golden hamster at 50 mg/kg, po measured after 5 mins to 24 hrs by LC-MS/MS analysis; format: ADME, organism-based, Mesocricetus auratus; conditions: in vivo, time 5-1440 min; summary of the method: as §2
[16] = Volume of distribution in golden hamster at 50 mg/kg, po measured after 5 mins to 24 hrs by LC-MS/MS analysis; format: ADME, organism-based, Mesocricetus auratus; conditions: in vivo, time 5-1440 min; summary of the method: as §2
[17] = MRT in golden hamster at 50 mg/kg, po measured after 5 mins to 24 hrs by LC-MS/MS analysis; format: ADME, organism-based, Mesocricetus auratus; conditions: in vivo, time 5-1440 min; summary of the method: as §2

SMILES	IC50 [1] [µM]	IC50 [2] [µM]	CC50 at 48 h [5] [µM]	selectivity ratio [6]	also measured
CCc1ccc(-n2cc(CNC3=C(Cl)C(=O)OC3O)nn2)cc1 (stereo not given)	≥ 50	–	–	–	inhibition [2]: inactive
O=C1OC(O)C(NCc2cn(-c3ccc4c(c3)OCO4)nn2)=C1Cl (stereo not given)	≥ 50	≥ 50	–	–	IC50 [3]: 4.34 µM; inhibition (INH) [4]: 52%
O=C1OC(O)C(NCc2cn(-c3ccc(F)c(F)c3)nn2)=C1Cl (stereo not given)	≥ 50	8.4	172	20.5	IC50 [3]: 3.65 µM; remaining at 2 h [7]: ≥ 70%; remaining at 2 h [8]: ≥ 70%; remaining at 2 h [9]: ≥ 70%; remaining at 2 h [10]: ≥ 70%; Cmax [11]: 1110 ng/mL; Tmax [12]: 2 h; AUC [13]: 4500 ng·h/mL; half-life [14]: 2.15 h; CL/F [15]: 207 mL/min/kg; Vd [16]: 38.15 L/kg; MRT [17]: 3.64 h
CCCCCCCCCCCCCCCCOP(=O)([O-])OCC[N+](C)(C)C [MILTEFOSINE]	–	9.42	52.1	5.53	–
Cc1ccc(C)c(-n2cc(CNC3=C(Cl)C(=O)OC3O)nn2)c1 (stereo not given)	≥ 50	≥ 50	–	–	IC50 [3]: 4.57 µM
O=C1OC(O)C(NCc2cn(-c3ccccc3Oc3ccccc3)nn2)=C1Cl (stereo not given)	≥ 50	≥ 20	–	–	IC50 [3]: 4.65 µM
O=C1OC(O)C(NCc2cn(-c3ccccc3[N+](=O)[O-])nn2)=C1Cl (stereo not given)	≥ 50	≥ 25	–	–	–
O=C1OC(O)C(NCc2cn(-c3cccc(C(F)(F)F)c3)nn2)=C1Cl (stereo not given)	32.4	8.45	102	12.1	–
CCCCc1ccc(-n2cc(CNC3=C(Cl)C(=O)OC3O)nn2)cc1 (stereo not given)	≥ 50	–	–	–	inhibition [2]: inactive
Cc1ccc(-n2cc(CNC3=C(Cl)C(=O)OC3O)nn2)cc1 (stereo not given)	≥ 50	–	–	–	inhibition [2]: inactive
Cc1ccc(-n2cc(CNC3=C(Cl)C(=O)OC3O)nn2)cc1F (stereo not given)	≥ 50	≥ 20	–	–	inhibition (INH) [4]: 66%
O=C1OC(O)C(NCc2cn(-c3ccc(F)c(Cl)c3)nn2)=C1Cl (stereo not given)	35.5	10.6	78	7.38	–
C#CCNC1=C(Cl)C(=O)OC1O (stereo not given)	≥ 50	11.3	97.2	8.56	inhibition (INH) [4]: 65%
COc1cc(-n2cc(CNC3=C(Cl)C(=O)OC3O)nn2)cc(OC)c1OC (stereo not given)	≥ 100	11.3	84.8	7.5	–
CC(C)(C)c1ccc(-n2cc(CNC3=C(Cl)C(=O)OC3O)nn2)cc1 (stereo not given)	≥ 50	≥ 25	–	–	IC50 [3]: 4.4 µM
O=C1OC(O)C(NCc2cn(-c3ccccc3)nn2)=C1Cl (stereo not given)	≥ 50	–	–	–	inhibition [2]: inactive
O=C1OC(O)C(NCc2cn(-c3ccc(F)c(C(F)(F)F)c3)nn2)=C1Cl (stereo not given)	30.6	9.02	136	15	–
Cc1cc(C)c(-n2cc(CNC3=C(Cl)C(=O)OC3O)nn2)c(C)c1 (stereo not given)	≥ 50	≥ 20	–	–	–
O=C1OC(O)C(NCc2cn(-c3ccc(F)cc3)nn2)=C1Cl (stereo not given)	≥ 50	–	–	–	inhibition [2]: inactive; IC50 [3]: 4.42 µM
COc1ccc(-n2cc(CNC3=C(Cl)C(=O)OC3O)nn2)cc1OC (stereo not given)	–	–	–	–	inhibition [1]: inactive; inhibition [2]: inactive
COc1ccc(-n2cc(CNC3=C(Cl)C(=O)OC3O)nn2)cc1 (stereo not given)	≥ 50	≥ 25	–	–	IC50 [3]: 4.9 µM
O=C1OC(O)C(NCc2cn(-c3ccc(Cl)c(Cl)c3)nn2)=C1Cl (stereo not given)	34.1	8.63	84.2	9.75	inhibition (INH) [4]: 52%
Cc1ccc(-n2cc(CNC3=C(Cl)C(=O)OC3O)nn2)cc1C (stereo not given)	32.5	10.1	93.5	9.27	inhibition (INH) [4]: 52%
CC(C)c1ccc(-n2cc(CNC3=C(Cl)C(=O)OC3O)nn2)cc1 (stereo not given)	–	≥ 50	–	–	inhibition [1]: inactive
O=C1OC(O)C(NCc2cn(-c3ccc(Cl)cc3)nn2)=C1Cl (stereo not given)	≥ 50	≥ 50	–	–	–
